From the M2OR odorant receptor database
Substitutions are numbered along the chain they refer to.

What was measured:
Settings in all cases: stereoisomer not certain
O1440 [1] = system: T1, O1440
T1 sequence (whole entry): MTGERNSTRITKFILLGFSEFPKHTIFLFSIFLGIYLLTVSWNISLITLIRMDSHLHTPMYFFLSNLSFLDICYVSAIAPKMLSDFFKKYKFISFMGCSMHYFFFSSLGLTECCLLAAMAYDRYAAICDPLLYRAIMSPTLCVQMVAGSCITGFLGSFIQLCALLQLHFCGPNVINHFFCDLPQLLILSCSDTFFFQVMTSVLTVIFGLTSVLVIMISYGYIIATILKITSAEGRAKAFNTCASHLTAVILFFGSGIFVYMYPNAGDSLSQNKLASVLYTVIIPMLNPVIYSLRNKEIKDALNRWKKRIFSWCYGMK
In short: (§1)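 Each receptor–molecule pair is labelled responsive or non-responsive (inactive) according to whether the original authors judged the measured signal statistically different from baseline. The data were taken from the main text and supplementary material of published papers and checked for typos and inconsistencies. Assay methods differed by source, with transient luciferase assays in mammalian cell lines being common.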

O1440 [2] = system: T2, O1440; remark: listed apart in the source
T2 sequence (whole entry): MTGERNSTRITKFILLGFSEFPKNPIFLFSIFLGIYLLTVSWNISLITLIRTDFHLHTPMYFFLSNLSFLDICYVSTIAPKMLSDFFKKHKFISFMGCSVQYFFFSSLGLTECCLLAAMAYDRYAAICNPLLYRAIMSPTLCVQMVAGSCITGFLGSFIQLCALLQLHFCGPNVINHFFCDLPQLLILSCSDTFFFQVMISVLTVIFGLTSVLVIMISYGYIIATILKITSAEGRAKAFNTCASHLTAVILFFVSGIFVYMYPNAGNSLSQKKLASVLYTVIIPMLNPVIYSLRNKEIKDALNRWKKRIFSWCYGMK
In short: as §1

O13C8 A19D = system: T3, O13C8 A19D
T3 sequence (whole entry): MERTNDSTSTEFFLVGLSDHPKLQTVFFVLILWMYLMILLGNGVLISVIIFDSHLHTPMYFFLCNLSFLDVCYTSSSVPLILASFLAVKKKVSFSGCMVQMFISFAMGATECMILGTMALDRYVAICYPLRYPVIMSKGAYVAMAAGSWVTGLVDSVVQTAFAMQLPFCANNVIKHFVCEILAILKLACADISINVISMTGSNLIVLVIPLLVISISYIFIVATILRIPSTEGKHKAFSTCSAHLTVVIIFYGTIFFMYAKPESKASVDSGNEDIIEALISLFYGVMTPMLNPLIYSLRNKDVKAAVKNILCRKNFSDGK
In short: as §1

O13C9 H17L V19G L23H = system: T4, O13C9 H17L V19G L23H
T4 sequence (whole entry): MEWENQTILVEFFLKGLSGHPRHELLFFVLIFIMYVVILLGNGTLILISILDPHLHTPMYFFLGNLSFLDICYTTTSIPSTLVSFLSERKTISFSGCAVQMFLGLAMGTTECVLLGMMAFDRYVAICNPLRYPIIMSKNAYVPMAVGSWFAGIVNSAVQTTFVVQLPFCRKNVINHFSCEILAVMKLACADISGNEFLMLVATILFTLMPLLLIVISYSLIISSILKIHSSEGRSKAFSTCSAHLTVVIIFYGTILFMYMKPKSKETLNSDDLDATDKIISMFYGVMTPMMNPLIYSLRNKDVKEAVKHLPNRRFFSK
In short: as §1

O13C9 Q6H = system: T5, O13C9 Q6H
T5 sequence (whole entry): T4 sequence (whole entry) with Q6H, L17H, G19V, H23L
In short: as §1

O13F1 F18S T254M = system: T6, O13F1 F18S T254M
T6 sequence (whole entry): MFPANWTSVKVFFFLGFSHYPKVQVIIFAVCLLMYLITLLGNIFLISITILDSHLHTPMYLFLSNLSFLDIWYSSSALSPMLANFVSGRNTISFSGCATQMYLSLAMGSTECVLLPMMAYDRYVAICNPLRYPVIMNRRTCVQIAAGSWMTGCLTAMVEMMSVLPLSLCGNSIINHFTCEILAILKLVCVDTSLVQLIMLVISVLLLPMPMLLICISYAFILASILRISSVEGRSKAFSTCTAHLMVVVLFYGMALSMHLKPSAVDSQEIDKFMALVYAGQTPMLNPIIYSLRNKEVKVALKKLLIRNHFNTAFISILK
In short: as §1

O13F1 F18S = system: T7, O13F1 F18S
T7 sequence (whole entry): T6 sequence (whole entry) with M254T
In short: as §1

O13G1 K46I M146L = system: T8, O13G1 K46I M146L
T8 sequence (whole entry): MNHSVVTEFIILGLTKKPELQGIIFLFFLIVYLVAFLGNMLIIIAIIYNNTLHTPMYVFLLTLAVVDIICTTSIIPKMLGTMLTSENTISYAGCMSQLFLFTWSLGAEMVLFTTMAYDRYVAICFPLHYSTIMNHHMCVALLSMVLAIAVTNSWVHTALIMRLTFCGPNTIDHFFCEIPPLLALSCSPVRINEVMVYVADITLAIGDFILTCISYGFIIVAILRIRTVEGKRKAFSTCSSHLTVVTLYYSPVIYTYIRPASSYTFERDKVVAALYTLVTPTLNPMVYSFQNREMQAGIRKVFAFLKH
In short: as §1

O13G1 = system: T9, O13G1
T9 sequence (whole entry): T8 sequence (whole entry) with I46K, I132V, L146M
In short: as §1

O13H1 Y266S = system: T10, O13H1 Y266S
T10 sequence (whole entry): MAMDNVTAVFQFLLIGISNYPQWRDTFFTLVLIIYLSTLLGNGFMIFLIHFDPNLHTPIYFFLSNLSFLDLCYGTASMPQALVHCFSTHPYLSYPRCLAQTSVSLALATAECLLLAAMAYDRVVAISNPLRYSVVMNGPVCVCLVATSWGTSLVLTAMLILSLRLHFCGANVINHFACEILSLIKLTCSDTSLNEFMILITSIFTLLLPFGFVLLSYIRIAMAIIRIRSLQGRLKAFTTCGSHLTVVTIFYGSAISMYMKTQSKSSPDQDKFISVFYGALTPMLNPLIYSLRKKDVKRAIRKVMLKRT
In short: as §1

O13J1 = system: T11, O13J1
T11 sequence (whole entry): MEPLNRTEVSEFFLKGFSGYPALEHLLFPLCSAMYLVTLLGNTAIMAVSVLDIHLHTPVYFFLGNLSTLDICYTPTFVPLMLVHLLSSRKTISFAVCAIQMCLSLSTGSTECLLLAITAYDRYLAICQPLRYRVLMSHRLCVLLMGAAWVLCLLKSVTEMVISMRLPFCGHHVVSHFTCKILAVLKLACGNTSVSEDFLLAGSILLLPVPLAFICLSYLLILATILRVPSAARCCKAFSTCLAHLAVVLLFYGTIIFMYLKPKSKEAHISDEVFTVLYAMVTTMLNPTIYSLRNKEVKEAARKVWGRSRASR
In short: as §1

O14A2 I133V = system: T12, O14A2 I133V
T12 sequence (whole entry): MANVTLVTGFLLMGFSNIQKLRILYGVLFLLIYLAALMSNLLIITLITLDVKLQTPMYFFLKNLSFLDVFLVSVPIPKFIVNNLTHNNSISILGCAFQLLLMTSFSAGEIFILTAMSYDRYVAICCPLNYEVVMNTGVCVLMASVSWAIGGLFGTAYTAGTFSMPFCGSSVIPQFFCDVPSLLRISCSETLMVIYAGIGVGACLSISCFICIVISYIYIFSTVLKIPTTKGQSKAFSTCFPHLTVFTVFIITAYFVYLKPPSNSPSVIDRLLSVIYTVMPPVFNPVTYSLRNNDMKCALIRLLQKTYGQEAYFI
In short: as §1

O14CZ = system: T13, O14CZ
T13 sequence (whole entry): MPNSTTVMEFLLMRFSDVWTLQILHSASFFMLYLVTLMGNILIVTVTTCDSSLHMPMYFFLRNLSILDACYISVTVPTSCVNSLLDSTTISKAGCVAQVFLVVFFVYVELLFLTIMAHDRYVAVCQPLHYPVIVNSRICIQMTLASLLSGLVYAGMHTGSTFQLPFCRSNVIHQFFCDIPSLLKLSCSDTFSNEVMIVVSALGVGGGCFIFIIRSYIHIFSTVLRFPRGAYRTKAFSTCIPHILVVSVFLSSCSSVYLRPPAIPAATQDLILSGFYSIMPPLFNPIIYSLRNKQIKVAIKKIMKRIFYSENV
In short: as §1

O14I1 V36A D50N Y216C = system: T14, O14I1 V36A D50N Y216C
T14 sequence (whole entry): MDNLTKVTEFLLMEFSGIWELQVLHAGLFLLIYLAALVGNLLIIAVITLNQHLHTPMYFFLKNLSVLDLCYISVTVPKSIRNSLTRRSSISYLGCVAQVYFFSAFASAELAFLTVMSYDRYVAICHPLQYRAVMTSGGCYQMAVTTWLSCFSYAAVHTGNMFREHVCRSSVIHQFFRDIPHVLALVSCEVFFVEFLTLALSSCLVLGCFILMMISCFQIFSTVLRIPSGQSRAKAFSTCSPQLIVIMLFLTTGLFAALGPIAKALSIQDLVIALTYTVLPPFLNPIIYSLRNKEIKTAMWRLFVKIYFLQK
In short: as §1

O14J1 N3Y = system: T15, O14J1 N3Y
T15 sequence (whole entry): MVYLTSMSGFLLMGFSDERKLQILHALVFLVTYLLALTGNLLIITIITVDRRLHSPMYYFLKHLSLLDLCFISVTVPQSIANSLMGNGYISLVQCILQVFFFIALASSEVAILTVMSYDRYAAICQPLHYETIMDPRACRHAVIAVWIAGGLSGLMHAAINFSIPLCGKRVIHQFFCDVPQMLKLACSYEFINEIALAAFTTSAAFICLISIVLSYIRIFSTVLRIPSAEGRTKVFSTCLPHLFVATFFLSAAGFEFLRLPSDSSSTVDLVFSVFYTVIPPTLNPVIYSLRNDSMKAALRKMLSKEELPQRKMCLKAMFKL
In short: as §1

O14K1 D119Y = system: T16, O14K1 D119Y
T16 sequence (whole entry): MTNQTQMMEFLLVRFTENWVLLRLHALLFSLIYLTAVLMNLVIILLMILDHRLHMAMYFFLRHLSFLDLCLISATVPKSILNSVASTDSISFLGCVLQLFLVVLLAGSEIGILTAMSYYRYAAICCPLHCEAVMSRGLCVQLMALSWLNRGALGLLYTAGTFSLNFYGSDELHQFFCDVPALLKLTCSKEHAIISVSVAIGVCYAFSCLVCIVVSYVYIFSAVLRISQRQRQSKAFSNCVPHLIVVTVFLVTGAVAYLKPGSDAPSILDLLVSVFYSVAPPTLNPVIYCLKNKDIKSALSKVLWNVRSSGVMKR
In short: as §1

O2A25 = system: T17, O2A25
T17 sequence (whole entry): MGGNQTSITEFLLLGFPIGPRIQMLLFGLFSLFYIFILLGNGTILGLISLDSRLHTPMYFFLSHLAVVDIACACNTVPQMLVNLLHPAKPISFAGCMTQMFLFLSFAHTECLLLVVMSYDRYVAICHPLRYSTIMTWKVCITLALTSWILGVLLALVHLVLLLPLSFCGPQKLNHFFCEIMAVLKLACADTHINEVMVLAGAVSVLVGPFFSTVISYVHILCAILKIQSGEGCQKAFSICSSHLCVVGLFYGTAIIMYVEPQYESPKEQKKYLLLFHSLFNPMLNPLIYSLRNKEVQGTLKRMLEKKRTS
In short: as §1

O2AE1 = system: T18, O2AE1
T18 sequence (whole entry): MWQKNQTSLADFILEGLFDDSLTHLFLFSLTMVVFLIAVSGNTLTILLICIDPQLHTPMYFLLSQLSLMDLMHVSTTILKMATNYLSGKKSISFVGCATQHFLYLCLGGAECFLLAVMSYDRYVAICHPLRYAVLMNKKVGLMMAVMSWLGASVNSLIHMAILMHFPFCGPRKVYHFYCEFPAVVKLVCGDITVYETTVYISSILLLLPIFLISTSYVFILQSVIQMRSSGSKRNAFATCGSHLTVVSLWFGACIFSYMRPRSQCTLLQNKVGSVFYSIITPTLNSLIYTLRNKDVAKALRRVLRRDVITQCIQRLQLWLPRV
In short: as §1

O2AJ1 = system: T19, O2AJ1
T19 sequence (whole entry): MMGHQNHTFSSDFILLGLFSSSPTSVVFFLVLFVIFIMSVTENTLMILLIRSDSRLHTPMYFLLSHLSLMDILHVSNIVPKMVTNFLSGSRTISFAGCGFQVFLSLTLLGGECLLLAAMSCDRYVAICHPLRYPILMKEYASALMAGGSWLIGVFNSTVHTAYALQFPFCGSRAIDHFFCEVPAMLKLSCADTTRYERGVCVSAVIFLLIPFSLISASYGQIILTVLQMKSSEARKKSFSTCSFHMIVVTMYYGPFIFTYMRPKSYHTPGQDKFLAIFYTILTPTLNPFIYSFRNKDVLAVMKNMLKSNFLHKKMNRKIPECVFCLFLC
In short: as §1

O2AK2 S99N = system: T20, O2AK2 S99N
T20 sequence (whole entry): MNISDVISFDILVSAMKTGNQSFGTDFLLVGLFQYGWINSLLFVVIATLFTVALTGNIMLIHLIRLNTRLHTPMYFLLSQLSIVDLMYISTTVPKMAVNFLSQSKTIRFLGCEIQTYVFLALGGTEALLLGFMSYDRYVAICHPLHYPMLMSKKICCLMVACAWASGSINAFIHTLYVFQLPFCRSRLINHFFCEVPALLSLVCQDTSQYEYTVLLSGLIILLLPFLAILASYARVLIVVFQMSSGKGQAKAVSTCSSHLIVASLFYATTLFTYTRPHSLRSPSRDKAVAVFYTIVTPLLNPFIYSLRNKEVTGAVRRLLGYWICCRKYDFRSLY
In short: as §1

Measured: odorant receptor agonist call

OC1CCCCCCCCCCCCCC1
active: O1440 [1] | O1440 [2]

O=C1CCCCCCCCCC1
inactive: O1440 [1] | O1440 [2]

CC1=C(O)C(=O)OC1C (configuration not stated)
not listed: O1440 [1] | O1440 [2]
inactive: all other assays above
